Screening data (PubChem)
PAX8 reporter: inhibitors of PAX8 transcriptional activity in RMG-I cells; RMG-I TPO-luciferase reporter, SteadyGlo, 24 h; inhibition, % at 12.6 µM; 1.2% of 360,000 active; AID 652154;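 active = mean replicate inhibition at least 60% with every replicate also reaching 60%; inconclusive = only one of the two criteria is met; inactive = mean below 60% and not all replicates reaching 60%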;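 note: luciferase light reporting Pax8 driven TPO promoter activity; plate controls were median of neutral control wells for no effect and mitoxantrone controls for full effect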
Env fusion inh: HIV envelope-mediated fusion inhibition; inhibition, % at 12.3 µM; 1.1% of 360,000 active; AID 651610; HeLa-JRFL Env/CEM21 cell fusion, luciferase;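 active = mean replicate inhibition score of at least 50 and every replicate individually at or above 50; inconclusive = only one of the two criteria met; inactive = mean below 50 and not all replicates reaching 50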;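 note: 0% = plate neutral controls and 100% = maraviroc near 300 nM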
Glyco luc inh: blocks N-linked glycosylation in D54 reporter cells. D54 ERlucT glycosylation luciferase reporter, 24 h; percent of 100 nM tunicamycin response. reporter increase, % at 12.5 µM. 0.23% of 360,000 active;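 active = mean luciferase reporter signal, scaled so untreated is 0 and the glycosylation-blocking control 100, at or above a set limit in every replicate; inconclusive = mean reaches the limit but not every replicate does; inactive = mean below the limit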;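 note: luciferase carries N-glycosylation sites so blocking glycosylation raises the light; 0% = median of neutral control wells and 100% = median of 100 nM tunicamycin wells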
FN deposition inh: fibronectin deposition inhibition; AID 743247; AH1F fibroblasts, Alexa488-fibronectin deposition fluorescence, overnight; inhibition, % at 12.6 µM; 0.086% of 350,000 active;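 active = mean inhibition across replicates of 30% or more, regardless of how many single replicates reach that level; inconclusive = mean under 30% yet at least half of replicates reach 30%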;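 note: positive control wells lacked labelled fibronectin entirely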
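Material: AH1F fibroblasts assembling fluorescent fibronectin matrix; amount: 10000 AH1F cells/well; medium: DMEM, 2% serum; reagent: Alexa488-fibronectin, 24 nM final in well; dosing: single compound dose, delivered by pin transfer; incubation: 1 h adhesion, overnight exposure; detection: fluorescence after three HBSS washes, excitation 485 nm, emission 525 nm; measure: fibronectin deposition inhibition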
MLL AF4-AF9 inh: inhibitors of human MLL-AF4/AF9 interaction. 0.47% of 350,000 active. AlphaScreen, biotin-AF4 peptide binding to FLAG-AF9. inhibition, % at 10 µM;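 active = every replicate reaching a set inhibition limit, whatever the replicate mean, cut at about 25% in these data; inconclusive = mean inhibition reaches that limit but some replicates miss it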;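 note: 0% = plate neutral control median and 100% = total signal loss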
Target sequence (P42568 whole entry, looked up): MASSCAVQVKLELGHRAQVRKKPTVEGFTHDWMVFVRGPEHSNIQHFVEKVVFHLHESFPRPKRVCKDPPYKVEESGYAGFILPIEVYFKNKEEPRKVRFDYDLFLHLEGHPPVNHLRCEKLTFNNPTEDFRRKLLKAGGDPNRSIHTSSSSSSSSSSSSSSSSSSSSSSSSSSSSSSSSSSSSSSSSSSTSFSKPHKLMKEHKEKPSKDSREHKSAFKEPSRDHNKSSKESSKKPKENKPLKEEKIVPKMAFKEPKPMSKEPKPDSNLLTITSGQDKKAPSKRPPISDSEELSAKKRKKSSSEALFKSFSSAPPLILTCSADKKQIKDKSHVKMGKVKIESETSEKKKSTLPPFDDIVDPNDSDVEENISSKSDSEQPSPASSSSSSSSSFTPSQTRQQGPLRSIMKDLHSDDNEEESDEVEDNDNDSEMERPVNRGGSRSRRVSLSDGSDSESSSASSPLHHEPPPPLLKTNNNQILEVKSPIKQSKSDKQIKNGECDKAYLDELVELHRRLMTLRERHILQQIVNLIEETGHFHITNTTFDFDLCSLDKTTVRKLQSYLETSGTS
EWS-Fli inh: blocks EWS/Fli oncoprotein-driven transcription | A673 NR0B1-luciferase reporter, viability-normalised | inhibition, % at 12.6 µM | 0.67% of 350,000 active | AID 651661;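 active = mean inhibition of at least 50% after viability correction, with every replicate also passing that limit; inconclusive = mean reaches 50% but only one of two replicates passes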;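 note: firefly luciferase signal divided by Alamar Blue viability fluorescence both relative to DMSO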
* marks the source's active call; other numbers are inactive results; i = inactive; ? = inconclusive; . = no result given; ! = not confirmed by another sample. Hits are enriched below; roughly 2.5% of the tested compounds scored in any of these assays.

SMILES	PAX8 reporter	Env fusion inh	Glyco luc inh	FN deposition inh	MLL AF4-AF9 inh	EWS-Fli inh
CNc1cc(Cl)c2nonc2c1[N+](=O)[O-]	?	i	8	49*	-4	31
Cc1cccc(S(=O)(=O)N2[C@@H]3Cn4c(ccc(-c5ccncc5)c4=O)[C@H]2[C@@H](C(=O)O)[C@@H]3CO)c1	1	.	.	.	-3	-4
O=C(Cc1ccccn1)N1CCCCN2[C@@H](CO)[C@H](c3ccc(C#Cc4ccccc4)cc3)[C@@H]2C1	7	.	.	.	-6	-1
O=C1NC(=O)N(c2ccccc2)C(=O)/C1=C/C=C/c1ccco1	-24	-75	29*	-16	4	60*
Cc1ccccc1S(=O)(=O)N1[C@@H]2c3ccc(-c4cccnc4)c(=O)n3C[C@H]1[C@H](CO)[C@H]2C(=O)O	-1	.	.	.	1	-1
Cc1ccccc1-c1ccc([C@@H]2[C@H]3CN(C(=O)Cc4ccccn4)CCCCN3[C@H]2CO)cc1	-8	.	.	.	-5	-6
C=CCN1[C@@H]2CN(C(C)=O)C[C@H]1C2c1ccccc1 (stereo partly specified)	.	.	.	-2	.	.
N#Cc1ccc(-c2ccc([C@@H]3[C@H]4CN(C(=O)Cc5ccccc5)CCCCN4[C@H]3CO)cc2)cc1	-2	.	.	.	-7	4
Nc1ccccc1-[n+]1c(-c2ccccc2)cc(-c2ccccc2)cc1-c1ccccc1	?	-17	4	5	-1	10
C[C@H]1CN([C@@H](C)CO)C(=O)c2c(c3ccccc3n2C)-c2ccccc2CO[C@H]1CN(C)C(=O)Oc1ccccc1	5	.	.	-5	-1	7
CC1=CC2OC3CC4OC(=O)C=CC=CC(C(C)O)OCC(O)C5(C)OC5C(=O)OCC2(CC1O)C4(C)C31CO1 (stereo unspecified)	102*	73*	-17	29	4	45
COC(=O)[C@H]1[C@H](CO)[C@H]2Cn3c(ccc(C4=CCCC4)c3=O)[C@@H]1N2Cc1ccccn1	.	.	.	.	0	-1
Cc1cc([N+](=O)[O-])c(Cl)cc1NC(=O)C(C)C	6	3	0	2	.	.
Cc1ccc(C(=O)N[C@@H](C)CN2C3=NC[C@@H](Cc4ccccc4)N3C[C@H]2Cc2ccc(O)cc2)cc1Br	111*	75*	.	6	27*	24
CC12CC[C@H]3[C@@H](CCC4(O)C[C@H](O)CCC34/C=N/NC(=O)c3ccccc3[N+](=O)[O-])C1(O)CCC2C1=CC(=O)OC1 (stereo partly specified)	-6	-61	30*	-5	0	5
CCOc1ccc(-c2cc(C)[n+](CCN3CCOCC3)c(-c3ccc(OCC)cc3)c2)cc1	98*	8	-1	-5	.	7
COc1ccc2c(c1)C(NC(C)=O)CCc1cc(OC)c(OC)c(OC)c1-2 (stereo unspecified)	84*	-8	8	-28	0	55*
O=C(NC(=C(Cl)Cl)P(=O)(c1ccccc1)c1ccccc1)c1ccccc1	108*	.	0	-1	-2	2
COC(=O)[C@@H]1[C@@H](CO)[C@@H]2Cn3c(ccc(-c4cccnc4)c3=O)[C@H]1N2S(=O)(=O)c1ccccc1F	-4	.	.	.	-2	-4
COC1/C=C/C=C(\C)Cc2cc(O)c(Cl)c(c2)N(C)C(=O)CC(OC(=O)C(C)C)C2(C)OC2C(C)C2CC1(O)NC(=O)O2 (stereo unspecified)	76*	56*	-14	-4	0	41
CN(C)c1ccc(/C=C/C=C2/C(=O)NC(=O)N(c3ccccc3)C2=O)cc1	32	-210	1	1	4	57*
COc1ccc(Cc2nccc3cc(OC)c(OC)cc23)cc1OC	20	57*	0	4	-6	-4
O=C(O)CCC(=O)NCCC1=c2ccccc2=N/C1=C\c1c(O)n(Cc2ccc(F)cc2)c(=S)[nH]c1=O	62*	6	2	3	-8	11
COCC(=O)N1[C@@H]2Cn3c(ccc(C4=CCCC4)c3=O)[C@H]1[C@@H](C(=O)OC)[C@@H]2CO	-1	.	.	.	-1	15
CC1=CC(C)CC(C)OC(=O)CC(c2ccc(O)cc2)NC(=O)C(Cc2c(Br)[nH]c3ccccc23)N(C)C(=O)C(C)NC(=O)C(C)C1 (stereo unspecified)	102*	81*	-17	10	-2	-25
SMILES	PAX8 reporter	Env fusion inh	Glyco luc inh	FN deposition inh	MLL AF4-AF9 inh	EWS-Fli inh
COC(=O)[C@@H]1[C@@H](CO)[C@@H]2Cn3c(ccc(C4=CCCCC4)c3=O)[C@H]1N2C(=O)NC(C)C	-5	.	.	.	0	11
C[C@]12CCC3=C4CCC(=O)C=C4CC[C@H]3C1CC[C@@H]2O (stereo partly specified)	6	56*	0	4	-22	4
C=C1[C@@H](C)[C@H]2[C@H](Cc3ccccc3)NC(=O)[C@]23OC(=O)/C=C/[C@H](O)CCC[C@@H](C)C/C=C/[C@H]3[C@@H]1O	74*	69*	-8	35*!	1	-14
CN1C(=O)/C(=C/C=C/c2ccco2)C(=O)NC1=S	8	-38	0	4	-2	2
CN(C)c1ccccc1	-29	-2	1	-4	-3	9
COC1=C[C@@H]2C3=C([C@@H]2C1=O)[C@@H](NC(C)=O)CCc1cc(OC)c(OC)c(OC)c13	2	-1	0	-3	-3	-2
O=C(Cc1ccncc1)N1CCCCN2[C@H](C1)[C@H](c1ccc(C#CC3(O)CCCC3)cc1)[C@@H]2CO	-10	.	.	.	-1	.
N#Cc1c(Br)n(C2OC(CO)C(O)C2O)c2ncnc(N)c12 (stereo unspecified)	82*	-1	-7	11	-6	30
Cc1cccc(N=Nc2ccc(N(C)C)cc2)c1	-167	-110	-11	0	27*	.
C[C@H]1C/C=C/[C@H]2[C@H](O)[C@H](C)[C@@](C)(O)[C@H]3[C@H](Cc4ccccc4)NC(=O)[C@]32[C@H](O)/C=C/[C@](C)(O)C1	.	.	-6	.	.	.
CCOC(=O)[C@]12Cc3cc(C)ccc3[C@H]1N(C1CCCCC1)C(=O)c1ccccc12	86*	21	.	21	-3	43
CN1C[C@@H]2N[C@H](C1)C2c1ccc(Br)cc1 (stereo partly specified)	.	.	.	-5	.	.
O=C1C(=O)c2cccc3cccc1c23	15	-25	7	-6	5	26
CN(C)CC(C(=O)Cc1ccccc1)c1ccccc1 (stereo unspecified)	104*	-12	-13	32*	-12	25
C=C1C(=O)O[C@H]2C[C@@H](C)[C@@H]3C=CC(=O)[C@@]3(C)C[C@H]12	108*	-193	.	-8	0	59*
